# Screening data deposited in PubChem BioAssay by several laboratories.
# KCNQ1 block = inhibitors of human KCNQ1 potassium channel; P51787; CHO-K1 KCNQ1, FluxOR thallium flux fluorescence; stronger effect = higher value; B-score at 10 µM; actives 1.3% (n = 310,000); AID 2642;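 active = compounds whose thallium flux B-score, printed positive for inhibition, exceeds three library SD while starting fluorescence stays within three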;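 note: channel opened by potassium depolarization with thallium stimulus after 20 min compound exposure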
# Target sequence (P51787 whole entry, looked up): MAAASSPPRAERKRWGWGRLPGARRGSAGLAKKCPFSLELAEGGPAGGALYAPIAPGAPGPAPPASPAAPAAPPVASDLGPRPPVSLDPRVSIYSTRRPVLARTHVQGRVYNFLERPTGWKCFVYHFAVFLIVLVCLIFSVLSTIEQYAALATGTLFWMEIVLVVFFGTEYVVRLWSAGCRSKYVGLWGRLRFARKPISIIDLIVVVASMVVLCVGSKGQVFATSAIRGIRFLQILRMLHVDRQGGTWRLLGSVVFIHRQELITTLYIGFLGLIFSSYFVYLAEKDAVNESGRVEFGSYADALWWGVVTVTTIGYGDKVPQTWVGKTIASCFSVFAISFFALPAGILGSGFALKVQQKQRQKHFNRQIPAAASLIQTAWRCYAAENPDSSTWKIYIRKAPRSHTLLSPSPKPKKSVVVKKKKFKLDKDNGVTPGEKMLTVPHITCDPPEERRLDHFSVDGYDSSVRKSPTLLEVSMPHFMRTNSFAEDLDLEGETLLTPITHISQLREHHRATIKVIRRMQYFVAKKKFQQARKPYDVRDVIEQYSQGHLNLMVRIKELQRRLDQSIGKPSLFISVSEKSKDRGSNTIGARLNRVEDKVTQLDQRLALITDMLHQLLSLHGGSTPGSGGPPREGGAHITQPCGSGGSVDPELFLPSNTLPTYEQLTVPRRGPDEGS
# KCNK3 inh = human KCNK3 channel inhibition, primary screen; actives 0.84% (n = 340,000); O14649; CHO-KCNK3 thallium flux, FluxOR fluorescence; stronger effect = lower value; AID 602410; B-score at 10 µM;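 active = B-score under library mean minus 4 SD, starting fluorescence ratio at most library mean plus 5 SD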;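 note: more negative B-score means stronger inhibition of thallium flux through KCNK3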
# KCNK9 block = blocks the human KCNK9 two-pore domain potassium channel; B-score at 10 µM; actives 1.2% (n = 310,000); HEK293 KCNK9, FluxOR thallium flux fluorescence; stronger effect = lower value; Q9NPC2;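 active = ratio B-score over 3 SD below the library mean, with starting fluorescence within 5 SD of its mean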;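 note: negative B-score means less thallium flux so channel inhibition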
# KCNQ1 act = human KCNQ1 channel potentiation or activation; CHO-K1 KCNQ1, thallium flux FluxOR fluorescence; stronger effect = higher value; B-score at 10 µM; actives 0.35% (n = 310,000); P51787;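 active = fluorescence ratio B-score, a plate-corrected score, at least three library SD, with initial intensity B-score within 5 SD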
#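 Material: CHO-K1 cells stably expressing KCNQ1. Medium: assay buffer for compound exposure, DMSO matched across wells. Reagent: K+/Tl+ depolarizing stimulus. Compound dosing: single-concentration screen. Times: 37 °C overnight plating, 90-min dark dye load, 20-min compound pretreatment. Technique: FluxOR Tl+ flux fluorescence.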
# hERG protect = shields human hERG channel from block by proarrhythmic agents. Q12809. CHO-hERG, FluxOR thallium flux, dofetilide IC70 present. activation (rescue from dofetilide block), less the hit threshold, % at 10 µM. actives 0.51% (n = 310,000);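 active = activation above the mean of controls blocked by dofetilide plus 5 SD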;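 note: thallium influx through hERG after potassium depolarization seen as dye fluorescence rise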
# KCC2 mod = modulators of human KCC2 chloride dependent transport; AID 1456; KCC2 cells, thallium flux FluoZin-2 fluorescence; actives 2.2% (n = 190,000); B-score of Tl+ flux slope (higher = more flux/activation; lower = inhibition) at 10 µM;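 active = thallium flux slope and its plate-corrected score both differing from the plate sample mean at a set confidence after two filtering rounds, in either direction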;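 note: slope of fluorescence scaled to starting intensity during 10 to 20 s after thallium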
# Active calls of the source: *; i = inactive; x = not tested or not shown. In the library only some 4.1% were active in any assay of this set; here they are far more common.
SMILES,KCNQ1 block,KCNK3 inh,KCNK9 block,KCNQ1 act,hERG protect,KCC2 mod
CC(=O)Nc1ccc(C2=NN(c3ccccc3)C(c3ccccc3)C2)cc1 (centres undefined),i,i,-6.75*,i,-1.0,x
CC(C)c1ccc(C(C)NCCS(=O)(=O)c2ccc(Cl)cc2)cc1 (centres undefined),i,i,i,i,-15.2,x
CCCOc1ccccc1C(=O)Nc1ccc(S(=O)(=O)N2CCN(C)CC2)cc1,i,i,i,i,-4.4,x
O=c1nc2onnc2c(C=NO)[nH]1,x,i,x,x,x,x
O=Nc1onc(-c2ccc([N+](=O)[O-])cc2)c1NO,i,i,i,i,-20.6,0.128
CC(NC(=O)NC12CC3CC(CC(C3)C1)C2)c1ccc2c(c1)OCO2 (centres undefined),i,i,i,i,-17.4,0.524
NC(=O)C1(Nc2ccc(C(=O)O)cc2)CCCC1,x,i,x,x,x,x
c1cncc(-c2nc(N3CCCCCC3)c3ccccc3n2)c1,i,i,i,i,-31.2,-2.73
C/C(=N\NC(=O)c1cc(Cl)ccc1O)c1ccc(Br)s1,i,i,i,i,-0.7,15.2*
O=C1/C(=C\c2ccc(Br)o2)Cc2ccccc21,i,i,-9.9*,i,-5.3,-0.527
CC(C)(C)NC(=O)C[C@H]1C[C@H](C(=O)N2CCOCC2)[C@@]2(CCC3CCCC3)c3[nH]c4cc(-c5ccco5)ccc4c3CCN2C1=O,x,i,x,x,x,x
Nc1cc([N+](=O)[O-])cc2oc(-c3ccccc3)cc12,i,i,i,i,-1.5,x
CC12CCC(C(=O)N(CSC(=S)N/N=C\c3ccccc3Cl)C1=O)C2(C)C (centres undefined),i,i,i,35*,-6.3,x
Cc1ccccc1S(=O)(=O)NC(=NCc1ccc(F)cc1)c1ccccc1,x,-9.26*,x,x,x,x
CCOC(=O)C1=C(Cn2cnc3ccccc32)NC(=O)NC1c1cc(C)ccc1C (centres undefined),i,i,i,i,13.1*,-1.15
COC(=O)c1ccc(NC(=O)Nc2ccc(F)c(Cl)c2)cc1,6*,i,i,i,-8.1,0.0801
C1CCc2c(c(N3CCOCC3)nc3sc4c(N5CCOCC5)nnnc4c23)C1,x,i,x,x,x,x
Cc1ccc(C)c(Oc2cc(NC(=O)CCCn3nc(C)c([N+](=O)[O-])c3C)cc([N+](=O)[O-])c2)c1,i,i,-7.74*,i,-0.7,-0.198
O=C(O)c1cccc(-c2nnn(Cc3ccccc3Cl)n2)c1,i,i,i,i,-6.0,-0.424
Cc1sc2ncnc(N3CCC(C(=O)N(C)CC(=O)Nc4ccc(Cl)c(C(F)(F)F)c4)CC3)c2c1C,9*,i,i,i,-14.4,x
CN(C)C(=O)CN1CCN(C(=O)CCl)CC1,i,i,i,i,5.1*,1.32
COC(=O)C1CCCN1C(=O)COc1ccc(Cl)cc1Br (centres undefined),i,i,i,8*,5.1*,-0.83
CC(=O)c1sc(C(C)(C)C)cc1NC(=O)CCC(=O)O,i,i,i,i,-4.2,-1.41
S=C(NNc1ccnc2cc(Cl)ccc12)Nc1ccccc1Cl,8*,i,i,i,-15.6,0.236
CCc1nc2ccccc2c(=O)n1NC(=O)c1c(O)c2ccccc2n(CC)c1=O,i,i,i,i,37.0*,x
CC1CCCC(NC(=O)C2CCN(S(=O)(=O)c3cccc4nonc34)CC2)C1C (centres undefined),i,i,i,i,-7.4,x
O=C(C[n+]1cc(-c2ccccc2)n2c1CCCCC2)c1ccc(Cl)cc1,i,i,i,i,-9.0,-0.48
